Active and inactive are the calls of the source. The rule behind the calls is not given here.
What was measured:
[1] = Terminal half life in Sprague-Dawley rat at 2 mg/kg, ip; type: ADME, organism-based; settings: in vivo, read-out: beta t1/2 (converted)
How it was run: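 Sprague-Dawley rats given a single ip dose of 2 mg/kg. Plasma concentration–time profile used to derive terminal half-life, Cmax, plasma clearance and Vss.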

[2] = biological target: Nicotinamide phosphoribosyltransferase (Homo sapiens, UniProt P43490); settings: 10 uM
[3] = system: HCT-116; test: Cell cycle arrest in human HCT116 cells assessed as accumulation at G2 phase at 1 uM after 48 hrs by propidium iodide staining based flow cytometry (reference value: 5%); type: functional
[4] = system: MDA-MB-231; test: cells; type: functional, cell-based; settings: Homo sapiens, MDA-MB-231, 72 h
[5] = system: HCT-116; test: Induction of apoptosis in human HCT116 cells assessed as late apoptotic cells at 5 uM after 72 hrs in presence of autophagy inhibitor wortmannin by Annexin V-FITC/propidium iodide staining-based flow cytometric analysis (reference value: 3.33%); type: functional
[6] = biological target: Histone deacetylase 2 (Homo sapiens, UniProt Q92769)
[7] = biological target: Histone deacetylase 3/NCoR1 (Homo sapiens, UniProt O15379); test: Inhibition of human recombinant HDAC3/GST tagged NCOR1 (397 to 503 residues) expressed in insect cells using Ac-Leu-Gly-Lys(Ac)-AMC as substrate preincubated for 5 mins followed by substrate addition measured after 30 mins by fluorescence assay
[8] = system: HCT-116; test: Induction of apoptosis in human HCT116 cells assessed as necrotic cells at 5 uM after 72 hrs in presence of autophagy inhibitor wortmannin by Annexin V-FITC/propidium iodide staining-based flow cytometric analysis (reference value: 1.25%); type: functional
[9] = system: HCT-116; test: Induction of autophagy in human HCT116 cells assessed as increase in LC3-2 level at 5 uM after 24 hrs by Western blot analysis; type: functional, cell-based
How it was run: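 HCT116 cells exposed to 5 μM for 24, 48 and 72 h; DMSO control. Lysed in RIPA on ice, cleared 12000 × g. 30 μg protein per lane on SDS-PAGE, transferred to PVDF, blocked in 5% BSA. Probed overnight at 4 °C for LC3-II and P-62, then secondary antibody 1.5 h. Infrared imaging detection with quantification.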

[10] = species on record: Homo sapiens; test: Inhibition of HDAC in human HCT116 cells assessed as increase in acetylated histone H3 level after 24 hrs by Western blot analysis; type: cell-based
How it was run: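 HCT116 cells treated at 1 and 5 μM for 24 h; DMSO-volume control. PBS-washed, RIPA-lysed on ice 30 min, centrifuged 12000 × g 15 min at 4 °C. 30 μg protein separated by SDS-PAGE, blotted to PVDF, blocked 5% BSA 2 h. Incubated with acetyl-histone H3 or H4 primary antibody overnight at 4 °C, then secondary antibody; infrared imaging.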

[11] = biological target: Histone deacetylase 4 (Homo sapiens, UniProt P56524); test: Inhibition of GST tagged human recombinant HDAC4 (H86 to 31G) expressed in Baculovirus infected Sf9 insect cells using Ac-Leu-Gly-Lys(Tfa)-AMC as substrate preincubated for 5 mins followed by substrate addition measured after 30 mins by fluorescence assay
[12] = system: HCT-116; test: cells; type: functional, cell-based; settings: Homo sapiens, HCT-116, 72 h
[13] = biological target: T1, Histone deacetylase 8 (Homo sapiens, UniProt Q9BY41); test: Inhibition of GST tagged full length human recombinant HDAC8 (H90 to 30H) expressed in Baculovirus infected Sf9 insect cells using Ac-Leu-Gly-Lys(Tfa)-AMC as substrate preincubated for 5 mins followed by substrate addition measured after 30 mins by fluorescence assay
T1 sequence (Q9BY41 whole entry): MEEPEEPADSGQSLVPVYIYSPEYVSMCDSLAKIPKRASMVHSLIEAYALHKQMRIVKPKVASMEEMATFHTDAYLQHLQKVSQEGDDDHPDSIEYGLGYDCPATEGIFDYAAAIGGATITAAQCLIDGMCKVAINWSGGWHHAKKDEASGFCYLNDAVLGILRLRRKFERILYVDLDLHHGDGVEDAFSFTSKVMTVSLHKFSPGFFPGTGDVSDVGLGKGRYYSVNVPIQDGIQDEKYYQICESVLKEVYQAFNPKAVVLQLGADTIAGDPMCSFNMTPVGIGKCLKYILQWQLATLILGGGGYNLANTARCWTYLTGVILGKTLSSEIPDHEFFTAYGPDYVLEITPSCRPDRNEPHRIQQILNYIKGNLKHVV

Sequence of Histone deacetylase 4 (P56524 whole entry): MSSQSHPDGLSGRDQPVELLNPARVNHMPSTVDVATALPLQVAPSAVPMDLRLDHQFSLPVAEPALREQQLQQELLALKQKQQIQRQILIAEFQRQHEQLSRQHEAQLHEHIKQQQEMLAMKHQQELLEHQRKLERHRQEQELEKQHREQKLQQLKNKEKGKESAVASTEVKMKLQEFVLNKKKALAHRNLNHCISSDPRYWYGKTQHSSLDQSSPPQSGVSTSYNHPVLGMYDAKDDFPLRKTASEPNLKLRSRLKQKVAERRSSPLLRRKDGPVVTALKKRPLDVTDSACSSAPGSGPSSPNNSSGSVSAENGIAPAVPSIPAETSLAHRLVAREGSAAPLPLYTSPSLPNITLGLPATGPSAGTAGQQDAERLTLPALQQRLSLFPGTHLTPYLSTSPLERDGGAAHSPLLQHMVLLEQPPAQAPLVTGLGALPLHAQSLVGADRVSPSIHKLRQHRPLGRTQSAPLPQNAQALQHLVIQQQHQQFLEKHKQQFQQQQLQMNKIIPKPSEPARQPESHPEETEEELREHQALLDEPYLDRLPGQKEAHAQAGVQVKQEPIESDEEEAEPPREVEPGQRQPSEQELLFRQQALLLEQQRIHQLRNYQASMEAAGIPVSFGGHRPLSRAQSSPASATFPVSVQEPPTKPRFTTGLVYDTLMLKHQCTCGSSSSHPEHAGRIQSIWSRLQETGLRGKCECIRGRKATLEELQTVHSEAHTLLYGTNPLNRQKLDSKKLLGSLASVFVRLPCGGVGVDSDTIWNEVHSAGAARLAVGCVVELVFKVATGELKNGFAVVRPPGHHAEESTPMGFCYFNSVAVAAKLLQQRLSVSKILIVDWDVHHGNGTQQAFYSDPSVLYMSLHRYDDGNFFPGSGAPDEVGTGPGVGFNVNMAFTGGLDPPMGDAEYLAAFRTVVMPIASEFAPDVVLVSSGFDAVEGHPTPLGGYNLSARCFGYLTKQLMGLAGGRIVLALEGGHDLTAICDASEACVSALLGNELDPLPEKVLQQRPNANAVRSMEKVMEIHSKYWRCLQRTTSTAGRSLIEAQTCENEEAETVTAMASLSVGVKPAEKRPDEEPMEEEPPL
Sequence of Histone deacetylase 3/NCoR1 (O15379 whole entry, the tested form may be a part): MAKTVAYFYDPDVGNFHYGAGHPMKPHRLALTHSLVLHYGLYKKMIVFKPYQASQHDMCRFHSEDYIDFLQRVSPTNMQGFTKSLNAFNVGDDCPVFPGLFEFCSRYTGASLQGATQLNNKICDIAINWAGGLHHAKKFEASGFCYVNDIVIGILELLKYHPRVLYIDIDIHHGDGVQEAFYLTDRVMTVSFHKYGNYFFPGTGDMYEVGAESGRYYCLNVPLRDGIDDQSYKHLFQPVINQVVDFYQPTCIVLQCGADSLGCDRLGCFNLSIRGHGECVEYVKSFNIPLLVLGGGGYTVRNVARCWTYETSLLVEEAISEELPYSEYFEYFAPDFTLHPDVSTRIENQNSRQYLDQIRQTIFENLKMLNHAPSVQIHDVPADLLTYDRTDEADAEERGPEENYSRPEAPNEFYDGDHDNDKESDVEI
Sequence of Histone deacetylase 3/NCoR1 (O75376 whole entry, further chain, the tested form may be a part): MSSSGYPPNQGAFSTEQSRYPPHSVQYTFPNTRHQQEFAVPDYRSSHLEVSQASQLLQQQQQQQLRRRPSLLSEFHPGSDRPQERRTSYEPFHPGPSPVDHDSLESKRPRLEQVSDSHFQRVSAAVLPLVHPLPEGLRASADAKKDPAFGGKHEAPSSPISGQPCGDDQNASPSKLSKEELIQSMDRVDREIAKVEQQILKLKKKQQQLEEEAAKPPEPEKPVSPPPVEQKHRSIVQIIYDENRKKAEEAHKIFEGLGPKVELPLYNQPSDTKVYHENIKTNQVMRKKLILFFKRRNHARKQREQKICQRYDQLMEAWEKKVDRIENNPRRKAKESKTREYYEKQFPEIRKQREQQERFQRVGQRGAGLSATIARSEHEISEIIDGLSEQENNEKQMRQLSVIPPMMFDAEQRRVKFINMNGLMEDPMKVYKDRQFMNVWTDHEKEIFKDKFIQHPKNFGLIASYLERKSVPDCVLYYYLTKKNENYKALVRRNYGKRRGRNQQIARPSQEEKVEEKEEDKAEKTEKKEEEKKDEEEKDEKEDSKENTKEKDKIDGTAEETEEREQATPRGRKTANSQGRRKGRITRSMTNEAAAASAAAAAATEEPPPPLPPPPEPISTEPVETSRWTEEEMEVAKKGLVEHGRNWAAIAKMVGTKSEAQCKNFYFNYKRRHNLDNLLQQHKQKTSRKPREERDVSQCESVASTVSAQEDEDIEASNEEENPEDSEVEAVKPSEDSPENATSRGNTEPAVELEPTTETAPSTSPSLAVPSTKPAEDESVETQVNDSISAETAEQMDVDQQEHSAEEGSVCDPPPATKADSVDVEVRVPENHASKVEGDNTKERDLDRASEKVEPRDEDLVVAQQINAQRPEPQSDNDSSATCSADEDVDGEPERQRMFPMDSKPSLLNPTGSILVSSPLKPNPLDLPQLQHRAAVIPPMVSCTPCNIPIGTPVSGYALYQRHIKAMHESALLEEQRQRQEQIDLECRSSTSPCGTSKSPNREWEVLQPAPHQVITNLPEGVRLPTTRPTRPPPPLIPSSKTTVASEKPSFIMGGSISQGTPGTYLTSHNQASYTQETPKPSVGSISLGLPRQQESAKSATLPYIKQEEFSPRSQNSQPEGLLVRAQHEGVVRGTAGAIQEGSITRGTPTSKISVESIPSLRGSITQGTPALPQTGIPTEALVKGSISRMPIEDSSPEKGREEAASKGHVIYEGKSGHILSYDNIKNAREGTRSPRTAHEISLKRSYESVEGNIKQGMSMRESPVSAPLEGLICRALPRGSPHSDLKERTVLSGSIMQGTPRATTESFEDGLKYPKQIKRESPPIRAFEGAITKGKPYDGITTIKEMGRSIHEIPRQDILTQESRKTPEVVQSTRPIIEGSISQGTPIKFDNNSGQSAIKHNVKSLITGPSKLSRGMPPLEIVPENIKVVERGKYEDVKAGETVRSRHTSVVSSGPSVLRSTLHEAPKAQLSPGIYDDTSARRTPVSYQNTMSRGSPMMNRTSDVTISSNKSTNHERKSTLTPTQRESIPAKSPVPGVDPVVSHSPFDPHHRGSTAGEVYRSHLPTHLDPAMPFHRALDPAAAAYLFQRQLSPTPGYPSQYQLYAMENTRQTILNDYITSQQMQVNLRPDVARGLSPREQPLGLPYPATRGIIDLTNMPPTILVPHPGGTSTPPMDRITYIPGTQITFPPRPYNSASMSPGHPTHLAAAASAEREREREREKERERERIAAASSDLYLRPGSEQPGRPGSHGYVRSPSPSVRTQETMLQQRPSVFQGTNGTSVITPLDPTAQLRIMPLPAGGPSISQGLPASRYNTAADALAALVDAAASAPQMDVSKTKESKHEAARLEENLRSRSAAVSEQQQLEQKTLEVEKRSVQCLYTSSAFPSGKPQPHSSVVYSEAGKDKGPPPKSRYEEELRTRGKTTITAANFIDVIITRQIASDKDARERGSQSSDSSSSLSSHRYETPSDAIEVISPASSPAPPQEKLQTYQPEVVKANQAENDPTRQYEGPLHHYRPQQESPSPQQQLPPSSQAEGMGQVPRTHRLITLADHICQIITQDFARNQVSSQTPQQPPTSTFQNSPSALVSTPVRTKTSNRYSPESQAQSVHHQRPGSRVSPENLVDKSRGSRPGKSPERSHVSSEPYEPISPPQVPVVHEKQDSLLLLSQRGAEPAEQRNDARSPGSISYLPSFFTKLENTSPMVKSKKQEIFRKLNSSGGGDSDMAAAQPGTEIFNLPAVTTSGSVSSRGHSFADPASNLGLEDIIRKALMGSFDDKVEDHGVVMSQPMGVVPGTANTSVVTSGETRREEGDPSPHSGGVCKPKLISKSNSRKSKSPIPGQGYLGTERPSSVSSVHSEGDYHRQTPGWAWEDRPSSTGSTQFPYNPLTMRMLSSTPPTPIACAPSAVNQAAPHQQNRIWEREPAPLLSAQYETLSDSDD
Sequence of Histone deacetylase 2 (Q92769 whole entry, the tested form may be a part): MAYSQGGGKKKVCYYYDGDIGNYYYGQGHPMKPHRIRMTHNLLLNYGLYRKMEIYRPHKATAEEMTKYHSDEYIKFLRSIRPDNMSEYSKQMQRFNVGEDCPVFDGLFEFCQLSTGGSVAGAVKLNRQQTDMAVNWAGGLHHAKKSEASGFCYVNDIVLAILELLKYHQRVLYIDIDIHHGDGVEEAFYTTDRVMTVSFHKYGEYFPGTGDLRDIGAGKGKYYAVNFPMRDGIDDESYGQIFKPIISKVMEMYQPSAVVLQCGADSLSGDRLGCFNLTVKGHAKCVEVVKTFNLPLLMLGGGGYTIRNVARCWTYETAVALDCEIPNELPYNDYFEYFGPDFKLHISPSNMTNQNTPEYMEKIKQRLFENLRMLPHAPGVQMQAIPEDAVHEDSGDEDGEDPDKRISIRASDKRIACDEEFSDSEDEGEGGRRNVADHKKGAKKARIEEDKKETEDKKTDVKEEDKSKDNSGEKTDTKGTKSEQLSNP
Sequence of Nicotinamide phosphoribosyltransferase (P43490 whole entry, looked up): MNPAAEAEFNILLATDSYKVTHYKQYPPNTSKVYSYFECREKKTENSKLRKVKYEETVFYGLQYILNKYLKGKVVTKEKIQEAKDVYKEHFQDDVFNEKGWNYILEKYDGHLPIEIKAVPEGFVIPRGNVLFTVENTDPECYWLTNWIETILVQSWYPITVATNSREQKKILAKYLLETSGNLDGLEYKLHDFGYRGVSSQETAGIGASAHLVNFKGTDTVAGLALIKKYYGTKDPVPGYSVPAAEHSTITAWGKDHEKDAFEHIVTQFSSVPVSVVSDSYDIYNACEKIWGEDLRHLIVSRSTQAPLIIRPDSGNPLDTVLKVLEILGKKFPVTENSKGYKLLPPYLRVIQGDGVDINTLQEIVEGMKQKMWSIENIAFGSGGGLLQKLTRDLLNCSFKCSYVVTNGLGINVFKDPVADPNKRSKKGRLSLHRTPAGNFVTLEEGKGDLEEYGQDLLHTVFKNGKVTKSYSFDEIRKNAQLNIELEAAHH

half-life [1]: 1.8 h
ΔTm [2]: 1.58 °C
IC50 [4]: 10 µM
IC50 [6]: 0.075 µM
IC50 [7]: 1.87 µM
IC50 [11]: > 100 µM
IC50 [12]: 2.4 µM
IC50 [13]: > 100 µM
Structure (SMILES): Nc1ccccc1NC(=O)c1ccc(Cn2cc(-c3ccc(C(=O)NCc4cccnc4)cc3)nn2)cc1
Activity [3]: 19%
Activity [5]: 15.22%
Activity [8]: 2.19%
Activity [9]: Active
inhibition [10]: Active
